According to ChEMBL document CHEMBL1275586, “Phenotypic susceptibility to bevirimat in isolates from HIV-1-infected patients without prior exposure to bevirimat” (Antimicrob Agents Chemother, 2010):

Key:
[1] = test system: Human immunodeficiency virus 1; experiment: Antiviral activity against Human immunodeficiency virus 1 isolate 33 harboring Gag-SP1 S368G, V370M and S373T mutant gene infected in human MT-2 cells by XTT assay relative to wild-type; type: functional, MT2
How it was run: (§1)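 Patient Gag-protease (SfoI-XmaI) fragments were ligated into the pXXLAI backbone, with colonies pooled to keep quasispecies. Virus came from 293T transfection, harvested at 2 days. MT-2 infection at 37°C used an input giving XTT signal-to-noise of 2.5–4.0 (≈MOI 0.001). Cells at ≈17,000/well with drug dilutions, 5 days, 37°C; XTT 1 h, A450–650. EC50 from % cell death; fold change vs wild-type LAI.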

[2] = test system: Human immunodeficiency virus 1; experiment: Antiviral activity against Human immunodeficiency virus 1 isolate 31 harboring Gag-SP1 V370A, T371S, N372A/T, A374N/T and I376V mutant gene infected in human MT-2 cells by XTT assay relative to wild-type; type: functional, MT2; how it was run: as §1
[3] = test system: Human immunodeficiency virus 1; experiment: Antiviral activity against antiretroviral-pretreated PI-resistant Human immunodeficiency virus 1 isolate 1 harboring Gag-Sp-1 S368C, V370A and A374N mutant gene deletion at T371 in Gag-SP-1 infected in human MT-2 cells by XTT assay relative to wild-type; type: functional, MT2
How it was run: (§2)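 Patient-derived Gag fragments were pooled as bacterial colonies to keep quasispecies diversity and ligated into the pXXLAI (HIV-1 LAI) backbone. Virus was made by transfecting 293T cells and harvesting supernatant 2 days later. MT-2 cells were infected at 37°C with an inoculum titrated to give an XTT signal-to-noise of 2.5–4.0. Cells were plated into drug dilutions, incubated 5 days at 37°C, and read by XTT absorbance (450−650 nm). EC50 was taken from percent cell death and expressed as fold change versus wild-type LAI.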

[4] = test system: Human immunodeficiency virus 1; experiment: Antiviral activity against antiretroviral-pretreated Human immunodeficiency virus 1 isolate 8 infected in human MT-2 cells by XTT assay relative to wild-type; type: functional, MT2; how it was run: as §2
[5] = test system: Human immunodeficiency virus 1; experiment: Antiviral activity against Human immunodeficiency virus 1 isolate 37 harboring Gag-capsid G357S mutant gene and Gag-SP1 I376V mutant gene infected in human MT-2 cells by XTT assay relative to wild-type; type: functional, MT2; how it was run: as §1
[6] = test system: Human immunodeficiency virus 1; experiment: Antiviral activity against Human immunodeficiency virus 1 LAI Gag-[…] V362I mutant infected in human MT-2 cells by XTT-assay relative to wild-type; type: functional, MT2
How it was run: (§3)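 Site-directed mutants were made by two-round overlap PCR into the pXXLAI (HIV-1 LAI) backbone from an individual clone, then transfected into 293T cells, with supernatant harvested at 2 days. MT-2 cells were infected at an input giving an XTT signal-to-noise of 2.5–4.0, plated at ≈17,000 cells/well with drug dilutions, and read by XTT after 5 days. EC50 from % cell death; fold change vs wild-type LAI.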

[7] = test system: Human immunodeficiency virus 1; experiment: Antiviral activity against Human immunodeficiency virus 1 isolate 6 harboring Gag-SP-1 V370, S373 and A374 mutant infected in human MT-2 cells by XTT-assay relative to wild-type; type: functional, MT2; how it was run: as §1
[8] = test system: Human immunodeficiency virus 1; experiment: Antiviral activity against Human immunodeficiency virus 1 LAI infected in human MT-2 cells by XTT-assay; type: functional, organism-based; conditions: MT2
How it was run: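 Recombinant virus produced by transfecting 7 μg viral plasmid (pXXLAI backbone; patient-derived SfoI-XmaI fragment for isolates) into 293T cells. Supernatant harvested 2 days later. 2.4 million MT-2 cells infected at 37°C with virus giving XTT signal-to-noise 2.5–4.0, then plated ≈17,000 cells/well with drug dilutions. After 5 days at 37°C, 5% CO2, 1.67 mg/ml XTT added for 1 h. A450–A650 read; EC50 from cell-death curves.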

[9] = test system: Human immunodeficiency virus 1; experiment: Antiviral activity against Human immunodeficiency virus 1 isolate 30 infected in human MT-2 cells by XTT assay relative to wild-type; type: functional, MT2
[10] = test system: Human immunodeficiency virus 1; experiment: Antiviral activity against antiretroviral-pretreated PI-resistant Human immunodeficiency virus 1 isolate 3 harboring Gag-capsid G357S mutant gene, Gag-Sp-1 V370A and N372H mutant gene and deletion at T371 in Gag-SP-1 infected in human MT-2 cells by XTT assay relative to wild-type; type: functional, MT2; how it was run: as §2
[11] = test system: Human immunodeficiency virus 1; experiment: Antiviral activity against antiretroviral-pretreated PI-resistant Human immunodeficiency virus 1 isolate 20 harboring Gag-capsid G357S mutant gene and Gag-SP1 Q369H and I376V mutant gene infected in human MT-2 cells by XTT assay relative to wild-type; type: functional, MT2; how it was run: as §2
[12] = test system: Human immunodeficiency virus 1; experiment: Antiviral activity against antiretroviral-pretreated PI-resistant Human immunodeficiency virus 1 isolate 27 harboring infected in human MT-2 cells by XTT assay relative to wild-type
[13] = test system: Human immunodeficiency virus 1; experiment: Antiviral activity against antiretroviral-pretreated PI-resistant Human immunodeficiency virus 1 isolate 5 harboring Gag-SP1 Q369H and T375N mutant gene infected in human MT-2 cells by XTT assay relative to wild-type; type: functional, MT2; how it was run: as §2
[14] = test system: Human immunodeficiency virus 1; experiment: Antiviral activity against Human immunodeficiency virus 1 isolates harboring Gag-SP-1 V370A mutant gene relative to wild-type; type: functional; how it was run: as §3
[15] = test system: Human immunodeficiency virus 1; experiment: Antiviral activity against antiretroviral-pretreated PI-resistant Human immunodeficiency virus 1 isolate 23 harboring Gag-capsid G357S and V362I mutant gene, Gag-SP-1 V370A and T375A mutant gene and deletion at T371 in Gag-SP-1 infected in human MT-2 cells by XTT assay relative to wild-type; type: functional, MT2; how it was run: as §2
[16] = test system: Human immunodeficiency virus 1; experiment: Antiviral activity against antiretroviral-pretreated PI-resistant Human immunodeficiency virus 1 isolate 25 harboring Gag-capsid G357S mutant gene and Gag-SP-1 […] mutant gene infected in human MT-2 cells by XTT assay relative to wild-type; type: functional, MT2; how it was run: as §2
[17] = test system: Human immunodeficiency virus 1; experiment: Antiviral activity against Human immunodeficiency virus 1 isolate 34 harboring Gag-capsid G357S mutant gene and Gag-SP1 V370A, N372T, S373P and T375A mutant gene infected in human MT-2 cells by XTT assay relative to wild-type; type: functional, MT2; how it was run: as §1
[18] = test system: Human immunodeficiency virus 1; experiment: Antiviral activity against antiretroviral-pretreated PI-resistant Human immunodeficiency virus 1 isolate 10 harboring deletion at T371 of Gag-SP-1 and Gag-Sp-1 V370I, S373P and I376V mutant gene infected in human MT-2 cells by XTT assay relative to wild-type; type: functional, MT2; how it was run: as §2
[19] = test system: Human immunodeficiency virus 1; experiment: Antiviral activity against antiretroviral-pretreated PI-resistant Human immunodeficiency virus 1 isolate 6 harboring Gag-SP-1 V370A,S373A and A374T mutant gene infected in human MT-2 cells by XTT assay relative to wild-type; type: functional, MT2; how it was run: as §2
[20] = test system: Human immunodeficiency virus 1; experiment: Antiviral activity against antiretroviral-pretreated PI-resistant Human immunodeficiency virus 1 isolate 4 harboring Gag-capsid G357S mutant gene and Gag-Sp-1 N372A, A374T and T375N mutant gene infected in human MT-2 cells by XTT assay relative to wild-type
[21] = test system: Human immunodeficiency virus 1; experiment: Antiviral activity against Human immunodeficiency virus 1 isolate 2 harboring Gag-capsid A146P, S173A, V215L, E230D, N252S, L268M and A340G mutant gene and protease L10I, I15V, K20R, M36I, S37N, M46I, L63P, V82A, N83H, I84V, I85T and L90M mutant gene infected in human MT-2 cells by XTT-assay relative to wild-type; type: functional, MT2; how it was run: as §1
[22] = test system: Human immunodeficiency virus 1; experiment: Antiviral activity against Human immunodeficiency virus 1 isolate 35 harboring Gag-capsid G357S mutant gene and Gag-SP1 V370A, T371Q, N372S, T375N and I376M mutant gene infected in human MT-2 cells by XTT assay relative to wild-type; type: functional, MT2; how it was run: as §1

With `C=C(C)[C@@H]1CC[C@]2(C(=O)O)CC[C@]3(C)[C@H](CC[C@@H]4[C@@]5(C)CC[C@H](OC(=O)CC(C)(C)C(=O)O)C(C)(C)[C@@H]5CC[C@]43C)[C@@H]12` [BEVIRIMAT] the “fold change (FC)” value [1] was over 100, the “fold change (FC)” value [2] was over 100 and the “fold change (FC)” value [3] was over 100. The “fold change (FC)” value [4] was 1.2, the “fold change (FC)” value [5] was 4.6 and the “fold change (FC)” value [6] was over 100. The “fold change (FC)” value [7] was 0.4, the EC50 [8] was 0.034 µM and the “fold change (FC)” value [9] was 5.2. For the same compound, the “fold change (FC)” value [10] was over 100, the “fold change (FC)” value [11] was 2.1 and the “fold change (FC)” value [12] was 36. The “fold change (FC)” value [13] was 2.2, the “fold change (FC)” value [14] was over 151.4 and the “fold change (FC)” value [15] was over 100. For the same compound, the “fold change (FC)” value [16] was 11, the “fold change (FC)” value [17] was over 100 and the “fold change (FC)” value [18] was over 100. The “fold change (FC)” value [19] was over 100, the “fold change (FC)” value [20] was over 100 and the “fold change (FC)” value [21] was over 100. The “fold change (FC)” value [22] was over 100.
